Data taken from ChEMBL document CHEMBL1150355, “Design and evaluation of a novel series of 2,3-oxidosqualene cyclase inhibitors with low systemic exposure, relationship between pharmacokinetic properties and ocular toxicity” (Bioorg Med Chem, 2008).
Activity calls are given as the source filed them. The rule behind the calls is not given here.

Legend:
Rattus norvegicus [1] = test: Induction of neosynthetized 2,3 mono-epoxysqualene synthesis in OFA rat liver at 2 mg/kg, po after 3 hrs relative to BIBB 515; format: functional
In short: (§1)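 Male OFA rats dosed orally at 2 mg/kg. Sterol synthesis was labelled by ip [14C]mevalonate (370 kBq) for the final hour, giving 3 h or 8 h total exposure. Lens and liver lipids were extracted with isopropanol, separated by TLC, and cholesterol and MES radioactivity quantified by phosphorimaging. Cholesterol inhibition is relative to vehicle-treated rats, and MES as % of BIBB 515-treated rats (100%).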

[2] = Biodistribution in OFA rat eyes at 1 mg/kg, iv after 2 hrs; format: ADME, organism-based; design: dose 1 mg/kg, route intravenous; conditions: eye, read-out: Drug uptake
In short: (§2)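 OFA rats (n = 10) dosed 1 mg/kg by iv bolus via penis vein in 10% DMA/90% PEG200. Plasma and tissue homogenates in borate buffer 0.1 M pH 11.5 were extracted with ethyl ether and analysed by LC. Plasma AUC was computed over 0–6 h.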

Rattus norvegicus [3] = test: Inhibition of 2,3-oxidosqualene-lanosterol cyclase in female Sprague-Dawley rat assessed as 2,3 mono-epoxysqualene appearance in liver at 30 mg/kg, po administered once daily for 21 days; format: functional, organism-based; design: dose 30 mg/kg
In short: (§3)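 Sprague–Dawley rats (3 per sex) were dosed orally once daily for 21 days. On day 21, 3 h after the last dose, rats were sacrificed and hepatic lipids extracted and separated by TLC. MES was visualised with 5% phosphomolybdic acid in isopropanol, and MES mass quantified by densitometry.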

Rattus norvegicus [4] = test: Inhibition of neosynthetized cholesterol synthesis in OFA rat liver at 2 mg/kg, po after 3 hrs; format: functional; in short: as §1
Rattus norvegicus [5] = test: Induction of neosynthetized 2,3 mono-epoxysqualene synthesis in OFA rat liver at 2 mg/kg, po after 8 hrs relative to BIBB 515; format: functional; in short: as §1
Lanosterol synthase = target: T1, Lanosterol synthase (Homo sapiens, UniProt P48449); test: Inhibition of 2,3-oxidosqualene-lanosterol cyclase
T1 sequence (P48449 whole entry): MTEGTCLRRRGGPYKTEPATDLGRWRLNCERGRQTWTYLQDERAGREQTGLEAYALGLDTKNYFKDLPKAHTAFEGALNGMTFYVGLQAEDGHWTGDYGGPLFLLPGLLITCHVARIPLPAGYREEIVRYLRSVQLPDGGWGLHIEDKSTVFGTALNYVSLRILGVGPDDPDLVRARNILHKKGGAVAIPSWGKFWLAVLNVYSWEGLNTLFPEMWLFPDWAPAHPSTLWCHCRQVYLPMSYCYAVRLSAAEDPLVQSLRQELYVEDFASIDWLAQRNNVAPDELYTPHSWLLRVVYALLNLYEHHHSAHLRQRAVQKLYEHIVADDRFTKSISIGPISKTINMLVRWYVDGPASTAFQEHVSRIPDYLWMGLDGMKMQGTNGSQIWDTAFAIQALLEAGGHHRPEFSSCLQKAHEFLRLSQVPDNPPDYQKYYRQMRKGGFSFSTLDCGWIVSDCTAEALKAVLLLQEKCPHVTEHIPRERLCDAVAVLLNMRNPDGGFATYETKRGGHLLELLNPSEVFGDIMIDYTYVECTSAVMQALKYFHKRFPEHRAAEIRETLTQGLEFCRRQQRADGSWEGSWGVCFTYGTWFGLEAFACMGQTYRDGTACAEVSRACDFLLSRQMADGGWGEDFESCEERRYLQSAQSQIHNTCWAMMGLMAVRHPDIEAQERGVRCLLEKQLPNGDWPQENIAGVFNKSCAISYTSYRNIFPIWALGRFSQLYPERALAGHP
In short: (§4)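 HepG2 cells were incubated 24 h with compound in BME with 10% fetal calf serum, then labelled with [14C]mevalonate (7.4 kBq). Lipids were extracted with heptane/isopropanol and separated by TLC. [14C]cholesterol, MES and DES were identified against standards and quantified by phosphorimaging, scoring cholesterol synthesis inhibition together with MES/DES formation.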

Rattus norvegicus [6] = test: Induction of neosynthetized 2,3 mono-epoxysqualene synthesis in OFA rat lens at 2 mg/kg, po after 3 hrs relative to BIBB 515; format: functional, Lens of camera-type eye; in short: as §1
Rattus norvegicus [7] = test: Inhibition of 2,3-oxidosqualene-lanosterol cyclase in male Sprague-Dawley rat assessed as 2,3 mono-epoxysqualene appearance in liver at 30 mg/kg, po administered once daily for 21 days; format: functional, organism-based; design: dose 30 mg/kg; in short: as §3
[8] = AUC (0 to 6 hrs) in OFA rat at 1 mg/kg, iv; format: ADME, organism-based; design: time < 6 hr, dose 1 mg/kg, route intravenous; conditions: plasma; in short: as §2
[9] = Metabolic stability in rat liver microsomes assessed as intrinsic clearance […]; format: ADME, Microsome
Rattus norvegicus [10] = test: Inhibition of 2,3-oxidosqualene-lanosterol cyclase in female Sprague-Dawley rat assessed as 2,3 mono-epoxysqualene appearance in liver at 10 mg/kg, po administered once daily for 21 days; format: functional, organism-based; design: dose 10 mg/kg; in short: as §3
Rattus norvegicus [11] = test: Ocular toxicity in Sprague-Dawley rat assessed as opacification of anterior lens at 30 mg/kg, po administered once daily for 21 days; format: organism-based, Lens of camera-type eye; design: dose 30 mg/kg, route oral; conditions: in vivo, 504 h
In short: (§5)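 Sprague–Dawley rats (male and female, n = 3) were dosed orally once daily for 21 days. Anterior lens opacification was scored from 0 to 6 (4 marked, 5 very marked, 6 severe), with histological examination of the eye.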

[12] = Biodistribution in OFA rat liver at 1 mg/kg, iv after 2 hrs; format: ADME, organism-based; design: dose 1 mg/kg, route intravenous; conditions: read-out: Drug uptake; in short: as §2
Rattus norvegicus [13] = test: Inhibition of neosynthetized cholesterol synthesis in OFA rat lens at 2 mg/kg, po after 8 hrs; format: functional; conditions: Lens of camera-type eye; in short: as §1
Rattus norvegicus [14] = test: Inhibition of 2,3-oxidosqualene-lanosterol cyclase in male Sprague-Dawley rat assessed as 2,3 mono-epoxysqualene appearance in liver at 2 mg/kg, po administered once daily for 21 days; format: functional, organism-based; design: dose 2 mg/kg; in short: as §3
[15] = Biodistribution in OFA rat liver at 1 mg/kg, iv after 6 hrs; format: ADME, organism-based; design: dose 1 mg/kg, route intravenous; conditions: read-out: Drug uptake; in short: as §2
Rattus norvegicus [16] = test: Inhibition of 2,3-oxidosqualene-lanosterol cyclase in male Sprague-Dawley rat assessed as 2,3 mono-epoxysqualene appearance in liver at 10 mg/kg, po administered once daily for 21 days; format: functional, organism-based; design: dose 10 mg/kg; in short: as §3
[17] = Biodistribution in OFA rat eyes at 1 mg/kg, iv after 6 hrs; format: ADME, organism-based; design: dose 1 mg/kg, route intravenous; conditions: eye, read-out: Drug uptake; in short: as §2
Rattus norvegicus [18] = test: Inhibition of neosynthetized cholesterol synthesis in OFA rat liver at 2 mg/kg, po after 8 hrs; format: functional; in short: as §1
Rattus norvegicus [19] = test: Induction of neosynthetized 2,3 mono-epoxysqualene synthesis in OFA rat lens at 2 mg/kg, po after 8 hrs relative to BIBB 515; format: functional, Lens of camera-type eye; in short: as §1
Rattus norvegicus [20] = test: Inhibition of neosynthetized cholesterol synthesis in OFA rat lens at 2 mg/kg, po after 3 hrs; format: functional; conditions: Lens of camera-type eye; in short: as §1
Rattus norvegicus [21] = test: Inhibition of 2,3-oxidosqualene-lanosterol cyclase in female Sprague-Dawley rat assessed as 2,3 mono-epoxysqualene appearance in liver at 2 mg/kg, po administered once daily for 21 days; format: functional, organism-based; design: dose 2 mg/kg; in short: as §3
[22] = target: T2, Lanosterol synthase (Homo sapiens) (UniProt P48449); test: Inhibition of 2,3-oxidosqualene-lanosterol cyclase at 200 nM; in short: as §4
T2 sequence (whole entry): T1 sequence (P48449 whole entry)

Rattus norvegicus [23] = test: Ocular toxicity in Sprague-Dawley rat assessed as opacification of anterior lens at 2 mg/kg, po administered once daily for 21 days; format: organism-based, Lens of camera-type eye; design: dose 2 mg/kg, route oral; conditions: in vivo, 504 h; in short: as §5

| Structure (SMILES) | concentration at 2 h [2] | IC50 (Lanosterol synthase) | AUC(0-t) at 6 h [8] | CLint scaled [9] | concentration at 2 h [12] | concentration at 6 h [15] | concentration at 6 h [17] | Activity (Rattus norvegicus [1]) | inhibition in vivo at 2 mg/kg (Rattus norvegicus [4]) | Activity (Rattus norvegicus [5]) | Activity (Rattus norvegicus [6]) | inhibition in vivo at 2 mg/kg (Rattus norvegicus [13]) | inhibition in vivo at 2 mg/kg (Rattus norvegicus [18]) | Activity (Rattus norvegicus [19]) | inhibition in vivo at 2 mg/kg (Rattus norvegicus [20]) | other results |
| --- | --- | --- | --- | --- | --- | --- | --- | --- | --- | --- | --- | --- | --- | --- | --- | --- |
| CN1CCN(c2ccc(CN3CCN(S(=O)(=O)c4ccc(Cl)cc4)CC3)cc2)CC1 | 278 ng/g | 6 nM | 97 ng·h/mL | 5.4 mL/min/g | 6600 ng/g | 3270 ng/g | 123 ng/g | 111% | 75% | 232% | 162% | 67% | 62% | 29% | 67% | Activity (Rattus norvegicus [3]): Toxic; Activity (Rattus norvegicus [7]): Toxic; Activity (Rattus norvegicus [10]): Toxic; Activity (Rattus norvegicus [11]): Toxic; Activity (Rattus norvegicus [14]): Toxic; Activity (Rattus norvegicus [16]): Toxic; Activity (Rattus norvegicus [21]): Toxic |
| O=C(c1ccc(Cl)cc1)N1CCC(=Cc2ccc(C3=NCCO3)cc2)CC1 | < 10 ng/g |  | 1030 ng·h/mL | 2.3 mL/min/g | 301 ng/g | 169 ng/g | < 10 ng/g | 100% | 85% | 100% | 100% | 61% | 40% | 100% | 79% |  |
| O=C(c1ccc(Cl)cc1)N1CCN(Cc2ccc(-c3ccn[nH]3)cc2)CC1 |  |  |  |  |  |  |  |  |  |  |  |  |  |  |  | Activity [22]: inactive |
| COc1ccc(C(=O)N2CCN(Cc3ccc(-c4ccncc4)cc3)CC2)cc1 |  | 2510 nM |  |  |  |  |  |  |  |  |  |  |  |  |  |  |
| O=C(N1CCN(Cc2ccc(-n3ccnc3)cc2)CC1)C(F)(F)F |  |  |  |  |  |  |  |  |  |  |  |  |  |  |  | Activity [22]: inactive |
| O=C(c1ccc(Cl)cc1)N1CCN(Cc2ccc(-n3ccnc3)cc2)CC1 | 65 ng/g | 32 nM | 534 ng·h/mL | 0.2 mL/min/g | 2010 ng/g | 660 ng/g | < 10 ng/g | 156% | 85% | 85% | 104% | 0% | 20% | 51% | 76% | Activity (Rattus norvegicus [3]): Toxic; Activity (Rattus norvegicus [7]): Toxic; Activity (Rattus norvegicus [10]): Toxic; Activity (Rattus norvegicus [11]): Toxic; Activity (Rattus norvegicus [14]): Non-toxic; Activity (Rattus norvegicus [23]): Non-toxic; Activity (Rattus norvegicus [16]): Toxic; Activity (Rattus norvegicus [21]): Toxic |

Now from value to compound, other results behind:

| concentration at 2 h [2] | IC50 (Lanosterol synthase) | AUC(0-t) at 6 h [8] | CLint scaled [9] | concentration at 2 h [12] | concentration at 6 h [15] | concentration at 6 h [17] | Structure (SMILES) | Activity (Rattus norvegicus [1]) | inhibition in vivo at 2 mg/kg (Rattus norvegicus [4]) | Activity (Rattus norvegicus [5]) | Activity (Rattus norvegicus [6]) | inhibition in vivo at 2 mg/kg (Rattus norvegicus [13]) | inhibition in vivo at 2 mg/kg (Rattus norvegicus [18]) | Activity (Rattus norvegicus [19]) | inhibition in vivo at 2 mg/kg (Rattus norvegicus [20]) | other results |
| --- | --- | --- | --- | --- | --- | --- | --- | --- | --- | --- | --- | --- | --- | --- | --- | --- |
| 260 ng/g | 20 nM | 362 ng·h/mL | 3.6 mL/min/g | 2420 ng/g | 1320 ng/g | 194 ng/g | CN(C)Cc1ccc(CN2CCN(C(=O)c3ccc(OC(F)(F)F)cc3)CC2)cc1 | 100% | 83% | 241% | 175% | 66% | 69% | 51% | 64% |  |
|  | 32 nM |  | 2.5 mL/min/g |  |  |  | CN(C)Cc1ccc(CN2CCN(S(=O)(=O)c3ccc(Cl)cc3)CC2)cc1 | 55% | 74% |  |  |  |  |  |  |  |
|  | 28 nM |  | 9.9 mL/min/g |  |  |  | CN(C)Cc1ccc(-c2ccc(CCNS(=O)(=O)c3ccc(C#N)cc3)cc2)cc1 | 6% | 47% |  |  |  |  |  |  |  |
|  | 40 nM |  |  |  |  |  | CN(C)Cc1ccc(CN2CCN(C(=O)c3ccc(Cl)cc3)CC2)cc1 |  |  |  |  |  |  |  |  |  |
